Results from ChEMBL document CHEMBL3259668, “Synthesis of N-benzenesulfonamide-1H-pyrazoles bearing arylsulfonyl moiety: novel celecoxib analogs as potent anti-inflammatory agents” (Eur J Med Chem, 2014).

Assays:
Rattus norvegicus [1] = assay: Antiinflammatory activity in ip dosed Sprague-Dawley rat assessed as inhibition of carrageenan-induced foot paw edema after 3 hrs by plethysmometer analysis; type: functional; details: Sprauge-Dawley
Procedure, shortened: (§1)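 Rats fasted at least 16 h with free access to water. Compounds were given as a suspension in 0.5% methyl cellulose, with a vehicle-only negative control group. Paw volume was measured by water displacement on a plethysmometer before and after treatment. Inhibition (%) = (1 − D/C) × 100, where D and C are the paw-volume changes in treated and control groups.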

Mus musculus [2] = assay: Analgesic activity in ip dosed albino Swiss mouse after 2 hrs by hot plate test; type: functional
Procedure, shortened: (§2)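 Mice given a single intraperitoneal dose of test compound (5-200 mg/kg). Reaction time on the hot plate was measured before treatment as the control and again at 15, 30, 60 and 120 min after injection, with a 60 s cut-off. Each animal served as its own control.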

Mus musculus [3] = assay: Analgesic activity in ip dosed albino Swiss mouse after 0.5 hrs by hot plate test; type: functional; procedure, shortened: as §2
[4] = Toxicity in ip dosed mouse assessed as behavioral changes and death during observation up to 72 hrs; type: organism-based; details: in vivo
Procedure, shortened: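 Male mice in groups, given test compounds intraperitoneally at various doses. Watched continuously for up to 6 h, then kept under observation for 72 h, recording all behavioural changes and deaths. Percentage of deaths at each dose was converted to probits to calculate LD50 (mM/kg).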

Mus musculus [5] = assay: Analgesic activity in ip dosed albino Swiss mouse after 1 hr by hot plate test; type: functional; procedure, shortened: as §2
Rattus norvegicus [6] = assay: Antiinflammatory activity in ip dosed Sprague-Dawley rat assessed as inhibition of carrageenan-induced foot paw edema after 1 hr by plethysmometer analysis; type: functional; details: Sprauge-Dawley; procedure, shortened: as §1
Rattus norvegicus [7] = assay: Antiinflammatory activity in ip dosed Sprague-Dawley rat assessed as inhibition of carrageenan-induced foot paw edema after 2 hrs by plethysmometer analysis; type: functional; details: Sprauge-Dawley; procedure, shortened: as §1
Rattus norvegicus [8] = assay: Gastrointestinal toxicity in albino rat assessed as ulcer index at 100 umol/kg, po qd for 3 days measured 6 hrs after last dose; details: in vivo, 100 µmol/kg
[9] = target: T1, Prostaglandin G/H synthase 1 (Ovis aries) (UniProt P05979); assay: Inhibition of ovine COX1 at 5 uM
T1 sequence (whole entry): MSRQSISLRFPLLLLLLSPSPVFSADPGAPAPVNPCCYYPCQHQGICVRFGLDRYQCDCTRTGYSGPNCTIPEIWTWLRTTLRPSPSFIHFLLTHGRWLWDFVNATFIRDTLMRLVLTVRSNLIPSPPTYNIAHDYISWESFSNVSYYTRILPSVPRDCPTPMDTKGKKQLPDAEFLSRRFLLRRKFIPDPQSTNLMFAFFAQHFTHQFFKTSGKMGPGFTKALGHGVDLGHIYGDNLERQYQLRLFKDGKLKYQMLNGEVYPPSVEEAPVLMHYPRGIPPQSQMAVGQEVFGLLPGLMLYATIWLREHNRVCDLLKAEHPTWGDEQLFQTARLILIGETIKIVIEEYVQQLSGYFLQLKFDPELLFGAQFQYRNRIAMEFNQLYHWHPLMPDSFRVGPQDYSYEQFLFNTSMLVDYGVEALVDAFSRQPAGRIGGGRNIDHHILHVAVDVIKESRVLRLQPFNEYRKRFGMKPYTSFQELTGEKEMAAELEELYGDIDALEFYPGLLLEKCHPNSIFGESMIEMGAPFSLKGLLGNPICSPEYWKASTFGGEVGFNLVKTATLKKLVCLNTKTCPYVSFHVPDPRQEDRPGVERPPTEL

Ovis aries = organism: Ovis aries; assay: Selectivity index, ratio of ovine COX2 to ovine COX1

SMILES	ED50 (Rattus norvegicus [1]) [µM/kg]	ED50 (Mus musculus [2]) [µM/kg]	ED50 (Mus musculus [3]) [µM/kg]	LD50 at 72 h [4] [µmol/kg]	ED50 (Mus musculus [5]) [µM/kg]	ED50 (Rattus norvegicus [6]) [µM/kg]	ED50 (Rattus norvegicus [7]) [µM/kg]	UI (Rattus norvegicus [8])	inhibition [9] [%]	Selectivity Index (Ovis aries)
O=S(=O)(C/C(=N/O)c1ccccc1)c1ccccc1	256	244	320	17400	265	285	245	–	–	–
CC(=O)c1nn(-c2ccc(S(N)(=O)=O)cc2)c(-c2ccccc2)c1S(=O)(=O)c1ccccc1	372	261	311	10100	261	363	376	–	–	–
O=C(CS(=O)(=O)c1ccccc1)c1ccc(Br)cc1	327	318	218	12400	318	550	350	–	–	–
CC(=O)c1nn(-c2ccc(S(N)(=O)=O)cc2)c(-c2ccc(C)cc2)c1S(=O)(=O)c1ccccc1	95	147	50	10100	147	112	102	2.25	18	1.83
CC(=O)c1nn(-c2ccc(S(N)(=O)=O)cc2)c(-c2ccc(Br)cc2)c1S(=O)(=O)c1ccccc1	68	80	57	7100	81	87	64	2.86	34	0.79
CC(=O)c1nn(-c2ccc(S(N)(=O)=O)cc2)c(-c2ccc(Br)cc2)c1S(=O)(=O)c1ccc(C)cc1	51	204	69	7100	195	75	54	0.98	3	13
Cc1ccc(/C(CS(=O)(=O)c2ccccc2)=N\Nc2ccccc2)cc1	169	288	220	11500	260	280	181	–	–	–
O=C(CS(=O)(=O)c1ccccc1)c1ccccc1	242	145	250	19700	158	238	232	–	–	–
Cc1ccc(/C(CS(=O)(=O)c2ccccc2)=N\O)cc1	237	200	212	9000	203	271	238	–	–	–
Cc1ccc(S(=O)(=O)CC(=O)c2ccc(Br)cc2)cc1	200	66	73	12700	69	213	213	–	–	–
Cc1ccc(C(=O)CS(=O)(=O)c2ccccc2)cc1	133	434	168	14300	408	145	137	–	–	–
O=S(=O)(C/C(=N/Nc1ccccc1)c1ccccc1)c1ccccc1	256	345	285	14600	319	270	248	–	–	–
Cc1ccc(-c2cc(C(F)(F)F)nn2-c2ccc(S(N)(=O)=O)cc2)cc1 [CELECOXIB]	86	70	156	9800	72	89	89	0.92	–	–
